These results are taken from ChEMBL document CHEMBL1144642, “Antiproliferative activity of 2-alkyl-4-halopiperidines and 2-alkyl-4-halo-1,2,5,6-tetrahydropyridines in solid tumor cell lines” (2007).

Holding throughout (format): functional
For one test, the system named is A2780. The experiment in a line: Antiproliferative activity against human A2780 cells after 48 hrs by SRB assay. The conditions noted are these: A2780, 48 h. The method in brief:
(§1)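 NCI protocol, SRB read-out after 48 h continuous drug exposure. GI50, TGI and LC50 derived; 100 μM was the top concentration tested, with TGI and LC50 reported only when under 100 μM. GI50 values are means of two to four experiments ± standard deviation.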
In general terms: The SRB assay estimates cell density from bound dye.

The test system of test [1] is SW1573. The experiment in a line: Antiproliferative activity against human SW1573 cells after 48 hrs by SRB assay. Particulars: SW1573, 48 h. Summed up: as §1
For test [2], the system named is WiDr. As to the kind of experiment: Antiproliferative activity against human WiDr cells after 48 hrs by SRB assay. Summed up: as §1
Test [3] has as its system SW1573. As to the kind of experiment: Cell cycle arrest in human SW1573 cells assessed as accumulation at G2/M phase at 10 uM after 24 hrs relative to control. Summed up:
(§2)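 Cells seeded at 0.7–1 × 10⁶ per well and left 24 h, then exposed 24 h to 10 or 20 μM beside untreated controls. Trypsinized, fixed in ice-cold 70% ethanol overnight at −20 °C, treated with RNAse and propidium iodide 30 min at 37 °C in the dark. DNA content read by flow cytometry (25,000 cells/sample); G2/M percentage compared with control.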

Test [4] has as its system WiDr. The experiment in a line: Cell cycle arrest in human WiDr cells assessed as accumulation at G2/M phase at 10 uM after 24 hrs relative to control. Summed up: as §2
Test [5] concerns SW1573. As to the kind of experiment: Cell cycle arrest in human SW1573 cells assessed as accumulation at G2/M phase at 20 uM after 24 hrs relative to control. The method in brief:
as §2

Test [6] deals with WiDr. The experiment in a line: Cell cycle arrest in human WiDr cells assessed as accumulation at G2/M phase at 20 uM after 24 hrs relative to control. Summed up:
as §2

Molecules are shown by their SMILES.

By GI50 is commonly meant the concentration that inhibits growth by half. Read a high GI50 as less potent growth inhibition. The TGI is the concentration at which net growth stops. Usually LC50 stands for the concentration lethal to half of the exposed cells or organisms. Higher therefore signals a less lethal substance.

As to `CCCCCCCC1C=C(Cl)CCN1S(=O)(=O)c1ccc(C)cc1` (centres undefined), the 50% growth inhibitory concentration (GI50) in the test with A2780 was determined as 92 µM; in the test with SW1573 [1], 49 µM; in the test on WiDr [2], 50 µM.
Taken in the same sequence, the figures for `Cc1ccc(S(=O)(=O)N2CCC(Br)=CC2CC(C)C)cc1` (centres undefined) were 36 µM, 26 µM and 16 µM.
On to `Cc1ccc(S(=O)(=O)N2CCC(Br)CC2)cc1`, for which the GI50 in the test on A2780, with SW1573 [1] and in the test with WiDr [2] was greater than 100 µM throughout.
With `Cc1ccc(S(=O)(=O)N2CC[C@@H](Br)C[C@@H]2c2ccccc2)cc1`, the GI50 in the test with A2780 is greater than 100 µM; in the test with SW1573 [1], greater than 100 µM; in the test on WiDr [2] it was 36 µM.
Consider `Cc1ccc(S(=O)(=O)N2CC[C@@H](Cl)C[C@@H]2Cc2ccccc2)cc1`, for which the values for the GI50 in the test with A2780, in the test with SW1573 [1] and in the test on WiDr [2] were 19 µM, 12 µM and 20 µM, respectively. For the same compound, the TGI was found to be 50 µM in the test with A2780 and 66 µM with SW1573 [1].
On to `Cc1ccc(S(=O)(=O)N2CCC(Cl)=CC2c2ccccc2)cc1` (centres undefined), for which, in the test with A2780, the GI50 worked out at 17 µM, the LC50 (50% lethal concentration) came out at 86 µM and the TGI came to 42 µM. For the same compound, in the test with SW1573 [1], it took 16 µM to inhibit growth by half (GI50), the LC50 was 87 µM and the TGI is 37 µM. In the test with WiDr [2], this compound showed a GI50 of 18 µM, an LC50 (50% lethal concentration) of 91 µM and a TGI of 77 µM.
Turning to `Cc1ccc(S(=O)(=O)N2CC[C@@H](Cl)C[C@@H]2C2CCCCC2)cc1`, the values for the GI50 in the test with A2780, with SW1573 [1] and with WiDr [2] were 72 µM, 53 µM and 15 µM, respectively.
As for `Cc1ccc(S(=O)(=O)N2CCC(Cl)=CC2CC(C)C)cc1` (centres undefined), the GI50 in the test with A2780 stood at 35 µM; in the test on SW1573 [1] it was 31 µM; with WiDr [2], 21 µM.
Taken in the same sequence, the figures for `Cc1ccc(S(=O)(=O)N2CC[C@@H](Br)C[C@@H]2C2CCCCC2)cc1` were greater than 100 µM, 82 µM and 14 µM.
On the same counts, the results for `CCCCCCCC1C=C(Br)CCN1S(=O)(=O)c1ccc(C)cc1` (centres undefined) are greater than 100 µM, 49 µM and 40 µM.
On the same counts, the results for `Cc1ccc(S(=O)(=O)N2CC[C@@H](Cl)C[C@@H]2CC(C)C)cc1` are 36 µM, 19 µM and 22 µM.
As for `Cc1ccc(S(=O)(=O)N2CC=C(Cl)CC2)cc1`, the concentration for 50% growth inhibition (GI50) with A2780, with SW1573 [1] and in the test with WiDr [2] was greater than 100 µM throughout.
With `Cc1ccc(S(=O)(=O)N2CC[C@@H](Br)C[C@@H]2Cc2ccccc2)cc1`, the GI50 is 63 µM with A2780, 73 µM with SW1573 [1] and 37 µM in the test on WiDr [2].
In the case of `Cc1ccc(S(=O)(=O)N2CCC(Cl)=CC2Cc2ccccc2)cc1` (centres undefined), the 50% growth inhibitory concentration (GI50) came to 4.8 µM in the test with A2780, 6.6 µM in the test on SW1573 [1] and 3.3 µM in the test on WiDr [2]. Moreover, the LC50 (50% lethal concentration) in the test on WiDr [2] amounted to 79 µM. In the test with WiDr [2], this compound registered a total growth inhibition concentration (TGI) of 14 µM. Further, the Activity in the test on SW1573 [3] worked out at 25%; with WiDr [4], 53%; with SW1573 [5], 38%; in the test on WiDr [6], 81%.
With `Cc1ccc(S(=O)(=O)N2CC[C@@H](Cl)C[C@@H]2c2ccccc2)cc1`, the GI50 was greater than 100 µM with A2780, greater than 100 µM with SW1573 [1] and 37 µM with WiDr [2].
On to `Cc1ccc(S(=O)(=O)N2CCC(Br)=CC2C2CCCCC2)cc1` (centres undefined), for which the GI50 in the test on A2780 was 44 µM; with SW1573 [1], 65 µM; in the test with WiDr [2], 18 µM.
`CCCCCCC[C@H]1C[C@H](Br)CCN1S(=O)(=O)c1ccc(C)cc1`: the GI50 in the test on A2780, in the test on SW1573 [1] and in the test on WiDr [2] was greater than 100 µM each time.
On to `Cc1ccc(S(=O)(=O)N2CCC(Br)=CC2Cc2ccccc2)cc1` (centres undefined), for which the results for the concentration for 50% growth inhibition (GI50) with A2780, in the test on SW1573 [1] and with WiDr [2] were 27 µM, 21 µM and 24 µM, respectively. For the same compound, the TGI is 77 µM with A2780, 78 µM with SW1573 [1] and 71 µM in the test on WiDr [2].
Turning to `Cc1ccc(S(=O)(=O)N2CCC(Br)=CC2c2ccccc2)cc1` (centres undefined), the GI50 with A2780 is 49 µM; in the test on SW1573 [1], 54 µM; with WiDr [2], 29 µM.
`Cc1ccc(S(=O)(=O)N2CCC(Cl)CC2)cc1`: the GI50 with A2780, in the test with SW1573 [1] and in the test with WiDr [2] was greater than 100 µM throughout.
For the compound `Cc1ccc(S(=O)(=O)N2CC=C(Br)CC2)cc1`, the GI50 in the test with A2780, in the test on SW1573 [1] and with WiDr [2] was greater than 100 µM in each case.
Take `CCCCCCC[C@H]1C[C@H](Cl)CCN1S(=O)(=O)c1ccc(C)cc1`: the GI50 was greater than 100 µM in the test with A2780, greater than 100 µM in the test with SW1573 [1] and 54 µM in the test with WiDr [2].
Regarding `Cc1ccc(S(=O)(=O)N2CC[C@@H](Br)C[C@@H]2CC(C)C)cc1`, the values for the GI50 in the test with A2780, with SW1573 [1] and with WiDr [2] were 39 µM, 22 µM and 14 µM, respectively.
Taken in the same sequence, the figures for `Cc1ccc(S(=O)(=O)N2CCC(Cl)=CC2C2CCCCC2)cc1` (centres undefined) were 39 µM, 62 µM and 24 µM.
